Screening data as filed in PubChem BioAssay.
A1 apoptosis 2 = A1 inhibitors via caspase activation, primary screen, cell-based, luminescence, HTS, two replicates; MEF A1-2A-BIM cells, caspase-Glo luminescence, 3 h; percent of clofoctol response, DMSO zero; caspase activation, % (no concentration beside the values); 24,000 tested, under 10 active; AID 2465, 2010; in the data active = caspase activation above about 5.9%; inconclusive = no clear call, values can overlap the other calls; inactive = below about 2.2%
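Material: A1-2A-BIM-expressing MEF cells. Buffer or medium: RPMI-1640 plus 10% FBS. Incubation: cells settled overnight, compound exposure 3 h at 37 °C, 5% CO2. Signal: Caspase-Glo 3/7 luminescence, 1 h at room temperature.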
T cruzi intra = inhibitors of intracellular Trypanosoma cruzi, primary screen, cell-based, plate reader, single point, set 2; intracellular Trypanosoma cruzi in host cells; activity score (inhibition), % at 5.01 µM; actives 4.9% (n = 22,000); AID 651903, 2012; in the data active = activity score above about 55%; inconclusive = no clear call, values can overlap the other calls;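 also: parasites and compound incubated about four days before reading; 0% = median of neutral control wells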
INS-1E rescue = protection of INS-1E cells from cytokine death, primary screen, ATP luminescence, single point; actives 0.1% (n = 20,000); protection from cytokine-induced ATP loss, % at 10 µM; AID 488910, 2010; INS-1E cytokine-induced death, 48 h; normalised: neutral wells 0, positive control 100;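 active = mean replicate protection from cytokine-induced ATP loss at least 50% and at least 75% of replicates each reaching 50%; inconclusive = meets only one of the two criteria, mean or replicate share; inactive = fails both the mean and replicate share criteria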
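Material: INS-1E rat cells; Quantity: 8000 cells/well; Buffer or medium: phenol-red-free RPMI with 5% fetal bovine serum; Probe or stimulus: cytokine cocktail of IFN-γ, TNF-α and IL-1β; Compound dosing: single test concentration per compound, delivered by pin transfer; Incubation: 48 h co-treatment, 10 min post-lysis read; Signal: CellTiter-Glo luminescence.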
* hit, by the source's call; ? = inconclusive; nt = no result given. This is one part of a sample in which hits are shown more often than they occur.

SMILES	A1 apoptosis 2	T cruzi intra	INS-1E rescue
C[C@@H]1CN([C@@H](C)CO)C(=O)Cc2cc(NC(=O)Nc3ccc4c(c3)OCO4)ccc2O[C@@H]1CN(C)C(=O)Nc1ccc(F)cc1	1.1	-3.3	-2.2
C[C@@H]1CN([C@H](C)CO)C(=O)c2cccc(NS(=O)(=O)c3ccc(Cl)cc3)c2O[C@H]1CN(C)Cc1ccc(Oc2ccccc2)cc1	-0.9	58.2*	-0.1
C[C@@H]1CN([C@@H](C)CO)C(=O)Cc2cc(NC(=O)Nc3ccc(C(F)(F)F)cc3)ccc2O[C@@H]1CN(C)Cc1ccc(Oc2ccccc2)cc1	-1.0	74.0*	-8.4
C[C@H](CO)N1C[C@H](C)[C@H](CN(C)Cc2ccc(Oc3ccccc3)cc2)Oc2c(NC(=O)C3CCOCC3)cccc2C1=O	-0.1	7.1	-9.3
C[C@H](CO)N1C[C@H](C)[C@H](CN(C)S(=O)(=O)c2ccc(F)cc2)Oc2ncc(-c3cc4ccccc4o3)cc2C1=O	nt	52.1	nt
C[C@@H]1CCCCO[C@H](CN(C)C(=O)Cc2ccccc2)[C@@H](C)CN([C@H](C)CO)C(=O)c2cc(NC(=O)Cc3ccccc3)ccc2O1	1.1	-22.3	-8.4
C[C@@H]1CN([C@H](C)CO)C(=O)c2cc(NS(=O)(=O)c3ccc(Cl)cc3)ccc2O[C@@H](C)CCCCO[C@H]1CN(C)C(=O)Nc1ccc(C(F)(F)F)cc1	0.1	nt	nt
C[C@H]1CN([C@@H](C)CO)C(=O)c2cccc(NC(=O)NC3CCCCC3)c2O[C@H]1CN(C)S(=O)(=O)c1ccccc1	2.3	-21.1	-2.3
C[C@H](CO)N1C[C@H](C)[C@@H](CN(C)Cc2ccc(Oc3ccccc3)cc2)Oc2c(NC(=O)c3ccncc3)cccc2C1=O	-0.2	65.7*	-2.4
C[C@@H]1CN([C@@H](C)CO)C(=O)c2cccc(NC(=O)c3cnccn3)c2O[C@H]1CN(C)Cc1ccc(Oc2ccccc2)cc1	nt	33.0	-30.5
C[C@H](CO)N1C[C@H](C)[C@@H](CN(C)Cc2cccc(O)c2)OCc2cnnn2CCCC1=O	nt	-8.4	nt
Cc1noc(C)c1S(=O)(=O)N(C)C[C@H]1Oc2ccc(NS(=O)(=O)c3ccccc3)cc2C(=O)N([C@H](C)CO)C[C@H]1C	0.0	10.4	-8.0
COc1ccc(S(=O)(=O)N(C)C[C@H]2OCCCC[C@H](C)Oc3ccc(NC(=O)c4ccccc4)cc3C(=O)N([C@@H](C)CO)C[C@H]2C)cc1	-0.6	nt	nt
C[C@@H]1CN([C@@H](C)CO)C(=O)Cc2cc(NC(=O)Nc3ccc(C(F)(F)F)cc3)ccc2O[C@@H]1CN(C)Cc1ccc(-c2ccccc2)cc1	1.3	67.3*	-2.2
C[C@H]1CN([C@@H](C)CO)C(=O)c2cccc(NC(=O)c3nc4ccccc4s3)c2O[C@@H]1CN(C)S(=O)(=O)c1ccc(F)cc1	-0.4	67.4*	-20.4
Cc1noc(C)c1S(=O)(=O)Nc1ccc2c(c1)C(=O)N([C@H](C)CO)C[C@H](C)[C@H](CN(C)Cc1ccccc1)OCCCC[C@H](C)O2	1.0	nt	nt
C[C@@H]1CN([C@H](C)CO)C(=O)c2cccc(NC(=O)Nc3ccccc3)c2O[C@@H]1CN(C)Cc1ccc(C(=O)Nc2ccccc2N)cc1	0.8	70.2*	17.5
C[C@@H]1CCCCO[C@H](CN(C)S(=O)(=O)c2ccc(Cl)cc2)[C@H](C)CN([C@H](C)CO)C(=O)c2cc(NS(=O)(=O)c3ccc(F)cc3)ccc2O1	-0.7	nt	nt
C[C@@H]1CN([C@H](C)CO)C(=O)c2cccc(NC(=O)CCCCCC(=O)Nc3ccccc3N)c2O[C@@H]1CN(C)S(=O)(=O)c1ccc(F)cc1	nt	60.9*	-8.3
C[C@H]1CN([C@@H](C)CO)C(=O)c2cc(NC(=O)Nc3cccc4ccccc34)ccc2O[C@H]1CN(C)Cc1ccc2c(c1)OCO2	-0.8	61.3*	-15.4
CC(C)NC(=O)Nc1cccc2c1O[C@@H](CN(C)Cc1ccc(Oc3ccccc3)cc1)[C@H](C)CN([C@H](C)CO)C2=O	0.1	56.9*	-7.0
C[C@@H]1CCCCO[C@@H](CN(C)Cc2ccc(C(F)(F)F)cc2)[C@@H](C)CN([C@H](C)CO)C(=O)c2cc(NS(=O)(=O)c3ccc(Cl)cc3)ccc2O1	nt	63.4*	-24.0
C[C@H]1CN([C@@H](C)CO)C(=O)c2cccc(NC(=O)c3ccncc3)c2O[C@H]1CN(C)Cc1ccc(Oc2ccccc2)cc1	-0.7	82.3*	-15.9
C[C@H](CO)N1C[C@H](C)[C@H](CN(C)Cc2ccc3c(c2)OCO3)Oc2ccc(NC(=O)Nc3ccc(C(F)(F)F)cc3)cc2CC1=O	0.4	74.3*	-34.7
C[C@H](CO)N1C[C@H](C)[C@@H](CN(C)Cc2ccc(Cl)c(Cl)c2)Oc2ccc(NC(=O)C3CCCCC3)cc2C1=O	-1.6	27.2	-5.6
SMILES	A1 apoptosis 2	T cruzi intra	INS-1E rescue
Cc1ccc(S(=O)(=O)N(C)C[C@H]2Oc3ccc(NC(=O)Cn4cnnn4)cc3C(=O)N([C@H](C)CO)C[C@H]2C)cc1	nt	4.4	11.9
C[C@H]1CCCCO[C@H](CN(C)Cc2ccc(C(=O)O)cc2)[C@@H](C)CN([C@@H](C)CO)C(=O)c2cc(NC(=O)c3ccccc3)ccc2O1	-0.4	nt	nt
COc1ccc(NC(=O)Nc2ccc3c(c2)C(=O)N([C@H](C)CO)C[C@H](C)[C@@H](CN(C)Cc2ccc(C(F)(F)F)cc2)O3)cc1	0.3	18.8	-17.2
C[C@@H]1CN([C@@H](C)CO)C(=O)CCCn2nncc2CO[C@H]1CN(C)Cc1ccc(Oc2ccccc2)cc1	0.0	-9.5	nt
C[C@H]1CN([C@@H](C)CO)C(=O)Cc2cc(N(C)C)ccc2O[C@@H]1CN(C)Cc1ccccc1	0.5	58.2*	-6.5
C[C@H](CO)N1C[C@H](C)[C@H](CN(C)Cc2ccc3c(c2)OCO3)Oc2c(NC(=O)c3nc4ccccc4s3)cccc2C1=O	-0.3	77.4*	-21.9
C[C@H]1CN([C@@H](C)CO)C(=O)Cc2cc(NC(=O)Cc3cn(C)c4ccccc34)ccc2O[C@H]1CN(C)Cc1ccc(Oc2ccccc2)cc1	-0.6	58.8*	-42.6
CC(C)NC(=O)Nc1ccc2c(c1)C(=O)N([C@H](C)CO)C[C@H](C)[C@H](CN(C)Cc1ccc(Cl)c(Cl)c1)O2	nt	-5.8	-6.5
C[C@@H]1CN([C@@H](C)CO)C(=O)c2cc(NC(=O)Nc3ccc(C(F)(F)F)cc3)ccc2O[C@H]1CN(C)Cc1ccc(Oc2ccccc2)cc1	-1.3	51.2	-110.6
C[C@H](CO)N1C[C@H](C)[C@@H](CN(C)Cc2ccc(Oc3ccccc3)cc2)Oc2c(NC(=O)CCCCCC(=O)Nc3ccccc3N)cccc2C1=O	0.1	nt	nt
COc1ccc(NC(=O)Nc2cccc3c2O[C@@H](CN(C)Cc2ccc4c(c2)OCO4)[C@@H](C)CN([C@@H](C)CO)C3=O)cc1	-0.1	-8.9	-5.5
C[C@@H]1CCCCO[C@@H](CN(C)S(=O)(=O)c2ccccc2)[C@H](C)CN([C@@H](C)CO)C(=O)c2cc(NC(=O)CCC(F)(F)F)ccc2O1	0.9	nt	nt
Cc1noc(C)c1S(=O)(=O)Nc1ccc2c(c1)C(=O)N([C@@H](C)CO)C[C@@H](C)[C@H](CN(C)C(=O)Nc1ccccc1)O2	-0.9	-28.1	-2.9
